Measurements from PubChem BioAssay.
Active and inactive are the calls of the source.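 Rule for the calls, unless noted: active = viability at or below 30% in both replicate assays; inconclusive = viability at or below 30% in just one of the two assays; inactive = the rest.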

Key:
[1] = reducers of endogenous Her2 protein level, primary screen, SKBR3 breast tumor cells, AlphaScreen, ATP viability (AID 461;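 active = Her2 level under about 52% in both replicate screens, with viability over 70% of control, limit read from the data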;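 for Her2 level: lower value means less Her2 protein in the cells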;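 for viability: percent of carrier control wells set as 100% viability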); settings: 18-24 h, measured here: SKBR3 viability, ATP luminescence, at 10 µM
[2] = biological target: Receptor tyrosine-protein kinase erbB-2 (Homo sapiens) (UniProt P04626); test: as above; settings: 18-24 h, at 10 µM, stronger effect = lower value
[3] = SK-BR-3 cell growth inhibitors, pilot screen, 24 h, human (AID 572;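 active = viability at or below 10% of carrier control in both of two separate runs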;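 note: compound exposure lasted between 18 and 24 h rather than exactly 24 h; 100% = carrier-treated control wells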); settings: SK-BR-3 viability, CellTiter-Glo luminescence, at 10 µM, stronger effect = lower value
[4] = HUVEC growth inhibition – cell-based, human, primary screen (AID 575); settings: HUVEC proliferation, CellTiter-Glo luminescence, 72 h; at 10 µM; stronger effect = lower value;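 note: 100% = median of untreated cell wells with 0.1% DMSO on each plate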
How it was run: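 System: primary human umbilical vein endothelial cells; Quantity: 1250 endothelial cells in each well; Buffer or medium: supplemented EBM, 2% fetal bovine serum; Doses: one dose, 10 µM final, 0.1% DMSO; Incubation: 72 h compound incubation; Technique: ATP-based CellTiter-Glo luminescent read; Evaluation: percent of median DMSO-control luminescence; Controls: vehicle and MePR control wells.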

[5] = growth inhibitors of H69AR lung tumor, primary screen, human, duplicate replicates (AID 580;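 active = viability at or under a set limit in both replicates, limit being median viability minus 3 SD, cut at about 48% in these data, passing the limit was not always enough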;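 note: 100% = mean luminescence of untreated wells and 0% = no signal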); settings: H69AR lung tumor cells viability, ATP luminescence, 72 h; at 10 µM; stronger effect = lower value
[6] = reversal of MRP1-mediated doxorubicin resistance, pilot screen, H69AR cells, doxorubicin co-treatment (AID 601;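 active = viability loss from added drug above about 55%, and viability with drug at most 40%, in both replicates, limit read from the data, passing the limit was not always enough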); settings: CellTiter-Glo, 72 h, at 10 µM; for differential viability (reversal): stronger effect = higher value
[7] = 384-well plate pilot, post-Golgi transport modulator project, inhibition of yeast transport mutant growth (AID 636; in the data active = inhibition above about 31%); settings: absorbance 615 nm, about 18 h, stronger effect = higher value
[8] = growth suppression of yeast trafficking mutant, preliminary HTS, modulators of trafficking downstream of Golgi apparatus project, 1536-format plate, OD 615 nm (AID 637; in the data active = inhibition above about 30%); settings: yeast transport mutant growth, absorbance 615 nm, 18 h; stronger effect = higher value
[9] = H69AR cells + 2 uM doxorubicin, measured here: viability with 2 uM doxorubicin, stronger effect = lower value
[10] = H69AR cells, compound alone cytotoxicity

Receptor tyrosine-protein kinase erbB-2 (Homo sapiens), sequence (P04626 whole entry, looked up): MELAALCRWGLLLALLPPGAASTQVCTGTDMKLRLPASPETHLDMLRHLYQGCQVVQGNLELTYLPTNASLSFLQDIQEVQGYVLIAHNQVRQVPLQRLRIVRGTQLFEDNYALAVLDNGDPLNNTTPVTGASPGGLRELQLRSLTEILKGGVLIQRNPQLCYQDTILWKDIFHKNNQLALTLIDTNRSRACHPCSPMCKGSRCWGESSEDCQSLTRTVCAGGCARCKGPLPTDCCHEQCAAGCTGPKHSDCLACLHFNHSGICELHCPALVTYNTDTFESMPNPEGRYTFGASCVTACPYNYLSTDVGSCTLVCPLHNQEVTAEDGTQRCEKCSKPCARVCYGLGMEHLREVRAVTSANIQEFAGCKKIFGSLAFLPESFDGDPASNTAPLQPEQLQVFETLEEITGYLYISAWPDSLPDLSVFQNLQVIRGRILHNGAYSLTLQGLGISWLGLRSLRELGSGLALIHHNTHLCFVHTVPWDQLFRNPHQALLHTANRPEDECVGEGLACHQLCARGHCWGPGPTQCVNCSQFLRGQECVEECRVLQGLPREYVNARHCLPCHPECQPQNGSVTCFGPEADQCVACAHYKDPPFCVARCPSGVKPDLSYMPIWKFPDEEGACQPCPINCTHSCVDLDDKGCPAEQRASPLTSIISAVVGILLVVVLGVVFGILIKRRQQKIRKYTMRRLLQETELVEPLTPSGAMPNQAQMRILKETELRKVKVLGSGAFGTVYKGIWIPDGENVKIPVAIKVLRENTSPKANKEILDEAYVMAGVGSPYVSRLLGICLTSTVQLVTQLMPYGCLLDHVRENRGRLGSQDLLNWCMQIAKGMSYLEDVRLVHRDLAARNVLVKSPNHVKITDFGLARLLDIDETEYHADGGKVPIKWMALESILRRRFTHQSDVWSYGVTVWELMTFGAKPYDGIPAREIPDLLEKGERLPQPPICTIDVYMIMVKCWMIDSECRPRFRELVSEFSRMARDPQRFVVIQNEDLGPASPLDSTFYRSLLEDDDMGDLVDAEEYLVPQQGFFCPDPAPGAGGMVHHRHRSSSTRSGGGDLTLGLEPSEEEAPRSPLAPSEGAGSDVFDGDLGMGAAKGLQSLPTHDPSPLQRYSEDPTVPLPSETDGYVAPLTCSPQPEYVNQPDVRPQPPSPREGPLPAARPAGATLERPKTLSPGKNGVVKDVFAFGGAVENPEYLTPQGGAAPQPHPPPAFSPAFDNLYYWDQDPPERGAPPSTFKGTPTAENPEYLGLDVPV

SMILES	viability [1]	Her2 level [2]	viability [3]	viability [4]	viability [5]	differential viability (reversal) ([6]; H69AR cells + 2 uM doxorubicin)	viability [6, 9]	viability [6, 10]	inhibition [7]	inhibition [8]
O=C(c1cccnc1)N1CCc2ccccc21	74%	77.5% (inactive)	74% (inactive)	88.1% (inactive)	95% (inactive)	-16.3% (inactive)	111%	95%	-5.68% (inactive)	-0.16% (inactive)
CCc1nc(NCCCN2CCOCC2)c2oc3ccccc3c2n1	88%	95% (inactive)	88% (inactive)	80.3% (inactive)	89.1% (inactive)	0.87% (inactive)	88.2%	89.1%	-0.13% (inactive)	0.81% (inactive)
Cc1ccc(C)c2[nH]c(=O)c(CN(CCN3CCCC3)C(=O)Nc3cccc(Cl)c3)cc12	87%	84% (inactive)	87% (inactive)	15.6% (active)	26.6% (active)	-6.23% (inactive)	32.8%	26.6%	-8.22% (inactive)	-0.32% (inactive)
CCOC(=O)NC1(NCc2ccccc2)Oc2ccccc2O1	92.5%	101% (inactive)	92.5% (inactive)	58.5% (inactive)	36.8% (active)	-25% (inactive)	61.7%	36.8%	6.23% (inactive)	-8.69% (inactive)
CCn1c(SC)nc2c(c1=O)SC(C)C2 (stereo not given)	111%	110% (inactive)	111% (inactive)	113% (inactive)	98.4% (inactive)	17.2% (inactive)	81.2%	98.4%	-4.67% (inactive)	1.8% (inactive)
CCN(CC)c1nc2nonc2nc1N(CC)CC	101%	92% (inactive)	101% (inactive)	110% (inactive)	104% (inactive)	4.4% (inactive)	99.2%	104%	-6.53% (inactive)	3.17% (inactive)
CC(C)C(NC(=O)OCc1ccccc1)C(=O)OCC(=O)NCc1ccco1 (stereo not given)	100%	108% (inactive)	100% (inactive)	86.2% (inactive)	85.3% (inactive)	7.68% (inactive)	77.6%	85.3%	-1.18% (inactive)	-11.3% (inactive)
CCOC(=O)c1ccc(Oc2nc(SC)nc(N(C)C)n2)cc1	73.5%	100% (inactive)	73.5% (inactive)	85% (inactive)	107% (inactive)	2.66% (inactive)	105%	107%	-1.54% (inactive)	-8.17% (inactive)
O=C(CS(=O)CC(=O)Nc1cccc2c1CCCC2)Nc1ccc(F)cc1 (stereo not given)	114%	103% (inactive)	114% (inactive)	88.3% (inactive)	102% (inactive)	4.67% (inactive)	97.8%	102%	-6.93% (inactive)	4.1% (inactive)
O=C(NC1CCCCC1)c1cc2nc(-c3ccco3)cc(C(F)(F)F)n2n1	81.5%	93% (inactive)	81.5% (inactive)	106% (inactive)	80.2% (inactive)	-2.98% (inactive)	83.2%	80.2%	-2.08% (inactive)	2.79% (inactive)
O=C(COC(=O)CSc1nnc(-c2ccc(Cl)cc2)o1)NCc1ccc2c(c1)OCO2	98%	84% (inactive)	98% (inactive)	90.8% (inactive)	104% (inactive)	3.27% (inactive)	100%	104%	-4.19% (inactive)	0.79% (inactive)
CCOC(=O)N1CCN(S(=O)(=O)c2cc(Cl)ccc2Cl)CC1	106%	94.5% (inactive)	106% (inactive)	90.7% (inactive)	85% (inactive)	2.05% (inactive)	83%	85%	-3.38% (inactive)	-0.32% (inactive)
Cc1cc(Cl)ccc1OCCCC(=O)NO	80.5%	76% (inactive)	80.5% (inactive)	71.3% (inactive)	2.07% (active)	-20.7% (inactive)	22.7%	2.07%	2.18% (inactive)	3.83% (inactive)
CCn1c(SCC(=O)c2ccc(F)cc2)nnc1-c1ccoc1C	104%	97.5% (inactive)	104% (inactive)	104% (inactive)	106% (inactive)	19.3% (inactive)	86.9%	106%	-6.1% (inactive)	-0.95% (inactive)
Cc1ccc(Cl)cc1NC(=O)CSc1nnc(C)n1-c1ccccc1	90%	79% (inactive)	90% (inactive)	91% (inactive)	86.6% (inactive)	6.06% (inactive)	80.6%	86.6%	-2.63% (inactive)	0.65% (inactive)
Cc1cc(C)c2c(n1)nn1c(C3CC3)cc(C(F)(F)F)nc21	106%	89% (inactive)	106% (inactive)	90.7% (inactive)	92.4% (inactive)	-4.02% (inactive)	96.4%	92.4%	-5.41% (inactive)	2.54% (inactive)

SMILES	viability [1]	Her2 level [2]	viability [3]	viability [4]	viability [5]	differential viability (reversal) ([6]; H69AR cells + 2 uM doxorubicin)	viability [6, 9]	viability [6, 10]	inhibition [7]	inhibition [8]
CC(=O)N1CCC2(CC1)CC(=O)c1cc(OCC(=O)NCc3ccc(C)cc3)ccc1O2	97%	84% (inactive)	97% (inactive)	99.4% (inactive)	90% (inactive)	-0.255% (inactive)	90.3%	90%	-2.76% (inactive)	0.91% (inactive)
c1coc(Cn2nnnc2CN2CCN(C3CCCC3)CC2)c1	90.5%	107% (inactive)	90.5% (inactive)	92.8% (inactive)	93.2% (inactive)	4.64% (inactive)	88.6%	93.2%	-4.67% (inactive)	-8.41% (inactive)
COc1ccc(C)cc1NC(=O)COCC(=O)O	106%	114% (inactive)	106% (inactive)	92.4% (inactive)	103% (inactive)	7.92% (inactive)	95.2%	103%	-6.89% (inactive)	-3.49% (inactive)
COc1ccc(S(=O)(=O)C(C#N)c2nc3ccccc3nc2N2CCCC(C)C2)cc1 (stereo not given)	112%	102% (inactive)	112% (inactive)	51.2% (inactive)	75.5% (inactive)	-10.6% (inactive)	86%	75.5%	-2.21% (inactive)	6.67% (inactive)
Cc1onc(-c2ccccc2)c1C(=O)Nc1ccc(S(=O)(=O)N2CCCCC2)cc1	95.5%	94.5% (inactive)	95.5% (inactive)	58.4% (inactive)	88.9% (inactive)	-3.39% (inactive)	92.3%	88.9%	-0.77% (inactive)	1% (inactive)
COc1ccc(C(=O)Nc2cccc(C)c2)cc1S(=O)(=O)N1CCOCC1	100%	83% (inactive)	100% (inactive)	108% (inactive)	93.2% (inactive)	7.64% (inactive)	85.5%	93.2%	-5% (inactive)	-5.71% (inactive)
Cc1csc2ncc(C(=O)N3CCc4ccccc43)c(=O)n12	95.5%	109% (inactive)	95.5% (inactive)	86% (inactive)	89% (inactive)	-3.54% (inactive)	92.5%	89%	-7.2% (inactive)	4% (inactive)
CC(C)C(NC(=O)c1ccccc1NC(=O)c1ccco1)C(=O)O (stereo not given)	114%	77.5% (inactive)	114% (inactive)	94.8% (inactive)	91.6% (inactive)	2.44% (inactive)	89.1%	91.6%	-8.24% (inactive)	6.98% (inactive)
Cc1cc(Cl)ccc1OCCCC(=O)N1CCOCC1	90%	92.5% (inactive)	90% (inactive)	99.5% (inactive)	87.7% (inactive)	0.08% (inactive)	87.6%	87.7%	-5.39% (inactive)	11.2% (inactive)
CCC(C)NC(=O)C1(C)CCC(=O)N1CCc1ccc(OC)c(OC)c1 (stereo not given)	104%	95% (inactive)	104% (inactive)	95.4% (inactive)	86.1% (inactive)	-8.14% (inactive)	94.2%	86.1%	-1.04% (inactive)	-1.27% (inactive)
Cc1cccc(N2CN=c3s/c(=C\c4ccncc4)c(=O)n3C2)c1	86.5%	68% (inactive)	86.5% (inactive)	77.4% (inactive)	80.8% (inactive)	-10.2% (inactive)	91%	80.8%	-1.32% (inactive)	-2.42% (inactive)
Cc1ccc2nc(NC(=O)C3CCCN(S(=O)(=O)c4cnc[nH]4)C3)sc2c1 (stereo not given)	96.5%	92% (inactive)	96.5% (inactive)	98% (inactive)	81.9% (inactive)	-9.05% (inactive)	90.9%	81.9%	-2.67% (inactive)	-3.11% (inactive)
CC(=O)N1CCN(C(=O)COc2ccc(Br)cc2)CC1	108%	92.5% (inactive)	108% (inactive)	113% (inactive)	105% (inactive)	20.5% (inactive)	84.6%	105%	-2.03% (inactive)	0.16% (inactive)
C=CS(=O)(=O)c1ccc(Oc2ccc(S(=O)(=O)C=C)cc2)cc1	243%	21% (active)	243% (inactive)	97% (inactive)	1.27% (active)	0.405% (inactive)	0.865%	1.27%	-4.67% (inactive)	1.77% (inactive)
O=C(COc1nnc2ccccn12)N1CCN(S(=O)(=O)c2ccccc2)CC1	107%	86% (inactive)	107% (inactive)	98.8% (inactive)	97.2% (inactive)	13.2% (inactive)	84%	97.2%	-5.13% (inactive)	-5.09% (inactive)
